Reference: PMC2813064 (Bioconjugate chemistry, 2010)
“Also recorded” adds a separate entry of the source.

Experiments:
[1] = Zeta potential of peptide-DNA polyplexes; type: physicochemical; details: positive (+ mV); peptide-DNA polyplex 0.5 nmol peptide per µg DNA, 5 mM Hepes, pH 7.4 (footnote), mean of ten measurements
Method in brief: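 Polyplex was made in 5 mM Hepes at 30 µg/ml DNA with 15 nmol/ml peptide. Zeta potential was read on a ZetaPlus instrument straight after QELS particle sizing at a 90° scatter angle, as the mean of ten measurements.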

Erythrocytes = assay: RBC hemolysis assay; type: cell-based, mice; details: peptide DNA polyplexes (1.5 nmols and 7.5 µg pGL3), pH 7.4, Fig. 4C
Method in brief: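 Erythrocytes from male ICR mouse heart blood (heparinized) were washed three times in 0.15 M PBS pH 7.4 and diluted to 1.5 × 10^8 cells/ml. 7.5 × 10^6 cells were added to the polyplexes (1.5 nmol peptide, 7.5 µg pGL3) in triplicate and held 1 h at 37°C, then filtered. Filtrate Abs410 nm was expressed against 100% lysis with water replacing PBS.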

CHO cells = assay: In vitro gene transfer; type: cell-based; details: 10 µg pGL3, luciferase at 24 hrs, Fig. 5
Method in brief: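 Cells: CHO, 5 × 10^5 per 35 mm well, grown to about 50% confluency in MEM with 2 or 10% FBS, 1 mM sodium pyruvate and pen/strep. Polyplexes: peptide and pGL3 at 0.1–0.75 nmol peptide per µg DNA, in HBM (5 mM Hepes, 0.27 M mannitol, pH 7.5). Triplicate wells, 24 h. Luciferase RLU were converted to fmol by standard curve and normalized to mg protein (BCA).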

[2] = system: HepG2, 3T3, and CHO cells; assay: In vitro gene transfer; type: cell-based; details: 0.5 nmol peptide per µg pGL3, 10 µg pGL3, luciferase at 24 hrs, Fig. 6
Method in brief: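 Plating: HepG2, CHO or 3T3, 5 × 10^5 cells per 35 mm well, about 50% confluent. Transfection: 10 µg pGL3 polyplex (0.5 nmol peptide/µg DNA, 30 µg/ml DNA in 5 mM Hepes/0.27 M mannitol pH 7.5), added dropwise in triplicate for 24 h in MEM with 2 or 10% FBS. Read-out: lysate luciferase (0.5 mM D-luciferin injection, 10 s integration) as fmol per mg protein, mean ± SD of triplicates.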

Question: With “(Acr-Arg)2-C-CWKKGIGAVLKVLTTGLPALISLIKRKRQQ (disulfide) [poly(Acr-Arg)2-SS-melittin]” as the substance, how does the “Zeta Potential” value [1] read?
Answer: 25 ± 2.2 mV

Question: With “(Acr-Arg)3-C-CWKKGIGAVLKVLTTGLPALISLIKRKRQQ (disulfide) [poly(Acr-Arg)3-SS-melittin]” as the substance, how does the “Zeta Potential” value [1] read?
Answer: 29 ± 4.5 mV

Question: What does the source list for “(Acr-Arg)4-C-CWKKGIGAVLKVLTTGLPALISLIKRKRQQ (disulfide) [poly(Acr-Arg)4-SS-melittin]”?
Answer: Hemolytic activity when combined with pGL3 (Erythrocytes): completely neutralized; also recorded: non hemolytic; Zeta Potential [1]: 29 ± 2.6 mV; Gene expression, fold greater than poly(Acr-Arg)4-Mal-melittin (CHO cells): approximately 1000 fold

Question: With “(CWKKGIGAVLKVLTTGLPALISLIKRKRQQ)2 (disulfide) [Dimeric-melittin]” as the substance, how does the “Gene transfer, fold lower than poly(Acr-Arg)2–4-SS-melittin” value [2] read?
Answer: 10–100 fold

Question: For “W(Lys(Ac)-Arg)4-C-CWKKGIGAVLKVLTTGLPALISLIKRKRQQ (disulfide) [poly(Lys(Ac)-Arg)4-SS-melittin]”, which “Zeta Potential” value [1] is on record?
Answer: 20 ± 2.9 mV
